The results in this text go back to ChEMBL document CHEMBL4627265, “Optimization of 8-oxoadenines with toll-like-receptor 7 and 8 activity” (Bioorg Med Chem Lett, 2020).

This assay addresses T1, Toll-like receptor 7 (Homo sapiens) (UniProt Q9NYK1).
T1 sequence (whole entry): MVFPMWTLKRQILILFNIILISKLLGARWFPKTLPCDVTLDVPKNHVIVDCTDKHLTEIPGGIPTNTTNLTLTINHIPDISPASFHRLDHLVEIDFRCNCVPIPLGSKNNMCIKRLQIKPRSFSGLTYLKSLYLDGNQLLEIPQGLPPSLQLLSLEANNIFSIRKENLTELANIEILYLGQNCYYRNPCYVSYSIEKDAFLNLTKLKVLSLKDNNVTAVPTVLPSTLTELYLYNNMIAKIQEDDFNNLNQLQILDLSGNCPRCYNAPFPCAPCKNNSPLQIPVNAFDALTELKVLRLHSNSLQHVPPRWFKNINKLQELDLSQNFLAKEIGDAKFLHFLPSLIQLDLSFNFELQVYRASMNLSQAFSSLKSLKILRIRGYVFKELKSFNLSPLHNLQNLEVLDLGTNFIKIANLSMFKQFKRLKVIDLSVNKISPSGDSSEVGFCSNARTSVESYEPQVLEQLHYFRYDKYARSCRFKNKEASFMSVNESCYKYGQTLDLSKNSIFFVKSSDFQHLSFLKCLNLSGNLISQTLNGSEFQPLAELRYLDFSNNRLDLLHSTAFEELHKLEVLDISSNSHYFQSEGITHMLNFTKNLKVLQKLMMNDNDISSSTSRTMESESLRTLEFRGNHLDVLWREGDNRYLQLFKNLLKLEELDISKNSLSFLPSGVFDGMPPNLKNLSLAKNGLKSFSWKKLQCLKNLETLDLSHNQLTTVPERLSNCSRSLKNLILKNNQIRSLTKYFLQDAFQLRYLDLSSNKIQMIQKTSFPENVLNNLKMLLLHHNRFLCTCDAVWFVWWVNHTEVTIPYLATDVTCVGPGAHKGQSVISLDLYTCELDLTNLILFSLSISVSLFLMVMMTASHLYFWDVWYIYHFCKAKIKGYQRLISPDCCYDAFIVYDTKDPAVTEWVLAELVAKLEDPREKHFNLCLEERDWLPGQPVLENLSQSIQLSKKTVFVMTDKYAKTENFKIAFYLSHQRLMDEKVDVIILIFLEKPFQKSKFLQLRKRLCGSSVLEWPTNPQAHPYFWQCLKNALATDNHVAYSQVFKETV
The experiment in a line: Agonist activity at TLR7 in human PBMC assessed as induction of plasmacytoid dendritic cell maturation by measuring HLA-DR level at 0.1 uM after 6 hrs by flow cytometry. It counts as cell-based. The method in brief: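 hPBMCs stimulated 6 h at a single 0.1 μM dose; HLA-DR, MHC-I, CD80 and CD86 on mDCs and pDCs measured by flow cytometry, expressed as fold change versus unstimulated cells. Mean ± SD of three independent experiments in three different donors.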
In general terms: A flow cytometer gives signals particle by particle.

Active and inactive are the calls of the source. The rule behind the calls is not given here.

Consider `Nc1nc(OCCCCO)nc2c1[nH]c(=O)n2CC1CCNCC1`, for which the outcome was inactive.
